# Assay results as given in paper PMC9585524 (ACS Bio & Med Chem Au, 2022).
# “Also recorded” adds a separate entry of the source.
# Assays:
# hSphK2 = target: T1, hSphK2 (Homo sapiens, UniProt Q9NRA0); assay type: biochemical
# T1 sequence (Q9NRA0 1-618 isoform Q9NRA0-2): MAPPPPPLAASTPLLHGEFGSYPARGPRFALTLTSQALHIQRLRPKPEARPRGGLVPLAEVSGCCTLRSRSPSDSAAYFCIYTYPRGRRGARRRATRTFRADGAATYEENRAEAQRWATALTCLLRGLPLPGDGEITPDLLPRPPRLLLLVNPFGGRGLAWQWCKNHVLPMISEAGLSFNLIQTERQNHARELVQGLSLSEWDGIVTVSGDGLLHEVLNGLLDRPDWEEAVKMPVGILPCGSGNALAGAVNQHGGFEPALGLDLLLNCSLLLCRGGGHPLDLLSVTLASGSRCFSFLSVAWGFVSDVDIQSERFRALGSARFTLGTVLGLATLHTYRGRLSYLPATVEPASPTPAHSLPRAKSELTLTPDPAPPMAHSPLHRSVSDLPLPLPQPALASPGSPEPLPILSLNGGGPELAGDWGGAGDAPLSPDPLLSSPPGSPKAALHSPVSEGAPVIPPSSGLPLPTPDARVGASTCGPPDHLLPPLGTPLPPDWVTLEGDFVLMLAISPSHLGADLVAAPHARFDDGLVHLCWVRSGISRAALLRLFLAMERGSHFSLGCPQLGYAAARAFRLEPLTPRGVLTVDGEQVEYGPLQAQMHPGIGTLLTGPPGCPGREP
# U937 cells = test: S1P levels in U937 cells by LC-MS/MS; assay type: cell-based, human; details: varying concentrations of 14c, 2 h, Figure 5A, duplicate
# Outline: (§1)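 U937 cells were grown in RPMI 1640 with 10% FBS, then moved to 0.5% FBS for 24 h. They were treated 2 h with test compound (30–1000 nM) plus 1 μM FTY720. Pellets (2–3 × 10^6 cells) were extracted in methanol/chloroform with deuterated internal standards and base-treated. S1P and FTY720-P were measured by LC-MS/MS, in duplicate.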
# blood S1P = test: Blood S1P in C57BL/6 mice after a single intraperitoneal dose, LC-MS/MS; assay type: in vivo; details: for S1P levels in blood: 5 mg/kg single intraperitoneal injection
# Outline: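 Male C57BL/6J mice in groups of four received 5 mg/kg test compound i.p. in 2% hydroxypropyl-β-cyclodextrin, and controls got an equal volume of vehicle. Blood was drawn at set times, with the earliest 1–2 min post-dose. Whole blood (10 μL) was extracted in methanol/chloroform with d7-S1P/d7-sphingosine internal standards (48 °C, 16 h), then treated with KOH/methanol. S1P was quantified by LC-MS/MS MRM (380.4 → 264.4).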
# SphK2 in U937 cells = test: FTY720-P levels in U937 cells; assay type: cell-based, human; details: 1 μM FTY720 and 14c at 30–1000 nM, Figure 5B, duplicate
# Outline: as §1
# estrogen receptors = details: cited from earlier work
Compound,selectivity for SphK2 over SphK1 (hSphK2),S1P levels in U937 cells (U937 cells),S1P levels in blood (blood S1P; 4 h post dosing),S1P levels in blood (blood S1P; after 24 h),"circulating (blood) S1P levels (blood S1P; mice, 5 mg/kg, overall statement)",FTY720-P levels in U937 cells (SphK2 in U937 cells),action at estrogen receptors (estrogen receptors)
"Cl.N=C(N)N1CCC[C@H]1c1nc(-c2ccc(CCC3CCCCC3)c(C(F)(F)F)c2)no1 [14c, (S)-2-(3-(4-(2-Cyclohexylethyl)-3-(trifluoromethyl)phenyl)-1,2,4-oxadiazol-5-yl)pyrrolidine-1-carboximidamide Hydrochloride]",~200 fold,dose-dependent decrease,doubling,returning close to baseline,sustained increase; also recorded: profound increases,concentration-dependent decrease,–
O=C(NCc1ccncc1)C12CC3CC(C1)CC(c1ccc(Cl)cc1)(C3)C2 [compound 1],–,–,–,–,–,–,tamoxifen-mimetic
